Active and inactive are the calls of the source. The rule behind the calls is not given here.
How the values were obtained:
HCT-116 [1] = assay: Induction of apoptosis in human HCT-116 cells assessed as increase in PARP cleavage at 10 uM measured after 24 hrs by Western blot analysis; format: functional, cell-based
Method in brief: (§1)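 HCT-116 or U937 cells treated at 10 µM for 12 and 24 h. […] Western blot used 40 µg total protein or 5 µg acid-extracted histone. Blots probed for cleaved PARP, acetylated tubulin, H3K9/14ac and Hsp90(AcLys294), normalized to GAPDH or H4. Compared with control cells by one-way ANOVA and Dunnett's test.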

[2] = target: T1, Protein deacetylase HDAC6 (Homo sapiens) (UniProt Q9UBN7); assay: Inhibition of HDAC6 in human U-937 cells assessed as increase in alpha-tubulin acetylation at 10 uM measured after 12 to 24 hrs by Western blot analysis relative to control; format: cell-based; conditions: time 12-24 hrs; method in brief: as §1
T1 sequence (whole entry): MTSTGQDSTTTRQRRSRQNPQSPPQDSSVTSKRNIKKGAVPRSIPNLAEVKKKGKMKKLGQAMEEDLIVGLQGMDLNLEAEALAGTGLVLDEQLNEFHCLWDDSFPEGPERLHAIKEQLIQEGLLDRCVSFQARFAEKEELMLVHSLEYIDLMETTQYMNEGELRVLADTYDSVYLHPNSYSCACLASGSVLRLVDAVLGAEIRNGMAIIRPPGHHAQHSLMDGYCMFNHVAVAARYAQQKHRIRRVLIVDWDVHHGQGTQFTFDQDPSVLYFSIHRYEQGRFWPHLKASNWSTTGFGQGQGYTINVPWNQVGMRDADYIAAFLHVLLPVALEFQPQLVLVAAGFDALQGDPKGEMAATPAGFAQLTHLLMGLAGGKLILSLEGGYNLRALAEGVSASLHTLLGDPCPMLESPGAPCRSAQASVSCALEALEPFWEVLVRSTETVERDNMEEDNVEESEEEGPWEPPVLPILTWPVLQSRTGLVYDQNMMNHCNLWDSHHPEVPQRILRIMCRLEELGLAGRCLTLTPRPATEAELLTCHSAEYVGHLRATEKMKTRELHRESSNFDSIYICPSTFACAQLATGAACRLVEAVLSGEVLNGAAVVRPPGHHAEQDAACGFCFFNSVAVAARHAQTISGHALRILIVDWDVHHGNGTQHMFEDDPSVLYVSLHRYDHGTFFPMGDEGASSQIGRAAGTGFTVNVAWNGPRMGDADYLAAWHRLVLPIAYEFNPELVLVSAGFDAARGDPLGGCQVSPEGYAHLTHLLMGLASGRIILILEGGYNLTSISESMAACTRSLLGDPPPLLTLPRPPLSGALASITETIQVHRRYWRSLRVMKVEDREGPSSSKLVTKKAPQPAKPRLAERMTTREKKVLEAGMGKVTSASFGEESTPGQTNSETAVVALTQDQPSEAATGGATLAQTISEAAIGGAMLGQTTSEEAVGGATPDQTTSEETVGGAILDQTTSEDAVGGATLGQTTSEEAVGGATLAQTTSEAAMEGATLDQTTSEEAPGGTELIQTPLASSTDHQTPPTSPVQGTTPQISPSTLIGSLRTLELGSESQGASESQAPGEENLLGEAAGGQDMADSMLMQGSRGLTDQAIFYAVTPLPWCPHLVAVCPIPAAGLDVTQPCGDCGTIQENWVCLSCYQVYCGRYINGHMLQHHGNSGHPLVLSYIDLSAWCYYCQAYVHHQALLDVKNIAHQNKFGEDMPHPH

[3] = Mutagenicity in Salmonella typhimurium TA100 at 5 to 230 uM measured after 90 mins in presence of rat liver S9 fraction by Ames test; format: toxicity, subcellular; conditions: salmonella enterica subsp. enterica serovar typhimurium, s9, 1.5 h, dose 5-230 µM
[4] = Stability of compound in pH 3 buffer assessed as parent compound remaining at 250 uM measured after 24 hrs by HPLC/UV/DAD method; format: physicochemical; conditions: read-out: Stabilty
Method in brief: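 10 mM DMSO stock diluted to 250 µM (2.5% DMSO) in 50 mM acetic acid, pH 3.0, and shaken 24 h at 25 °C. For solubility, samples filtered, diluted 1:2, quantified by HPLC-UV at 254 nm against a standard. For stability, percent remaining taken as the 24 h peak area over the T0 peak area. Triplicate analyses averaged.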

Histone deacetylase 8 = target: T2, Histone deacetylase 8 (Homo sapiens, UniProt Q9BY41); assay: Inhibition of recombinant human HDAC8 using Fluor-de-Lys as substrate measured after 1 hr by fluorescence assay
T2 sequence (Q9BY41 whole entry): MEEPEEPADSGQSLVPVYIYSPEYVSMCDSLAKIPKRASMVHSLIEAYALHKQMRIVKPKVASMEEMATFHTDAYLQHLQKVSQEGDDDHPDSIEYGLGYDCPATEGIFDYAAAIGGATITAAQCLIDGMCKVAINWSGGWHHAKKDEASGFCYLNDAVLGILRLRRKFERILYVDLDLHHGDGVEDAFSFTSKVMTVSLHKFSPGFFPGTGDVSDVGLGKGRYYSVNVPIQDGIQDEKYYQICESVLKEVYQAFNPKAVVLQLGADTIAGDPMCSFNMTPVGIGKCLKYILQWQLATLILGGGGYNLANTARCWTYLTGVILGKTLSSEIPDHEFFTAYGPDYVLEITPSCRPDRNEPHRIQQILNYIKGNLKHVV

[5] = target: T1, Protein deacetylase HDAC6 (Homo sapiens); assay: Inhibition of HDAC6 in human U-937 cells assessed as increase in Hsp90(AcLys294) acetylation at 10 uM measured after 12 to 24 hrs by Western blot analysis; format: cell-based; conditions: time 12-24 hrs; method in brief: as §1
[6] = Mutagenicity in Salmonella typhimurium TA98 at 5 to 230 uM measured after 90 mins in presence of rat liver S9 fraction by Ames test; format: toxicity, subcellular; conditions: salmonella enterica subsp. enterica serovar typhimurium, s9, 1.5 h, dose 5-230 µM
[7] = Inhibition of HDAC1/2/3/8 in human U-937 cells assessed as increase in H3K9/14 acetylation at 10 uM measured after 12 to 24 hrs by Western blot analysis; format: cell-based; conditions: u-937, 10 µM, time 12-24 hrs; method in brief: as §1
U-937 = assay: Induction of apoptosis in human U-937 cells assessed as increase in PARP cleavage at 10 uM measured after 24 hrs by Western blot analysis; format: functional, cell-based; method in brief: as §1
HCT-116 [8] = assay: Cytotoxicity against human HCT-116 cells assessed as cell viability measured after 48 hrs by MTT assay relative to control; format: functional
Method in brief: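 HCT-116 cells grown in DMEM with 10% FBS, 2 mM L-glutamine and antibiotics. 2.5×10^4 cells/well treated in triplicate at 50, 25, 10, 5 and 1 µM for 12, 24 or 48 h. Then MTT 0.5 mg/ml for 3 h, supernatant removed, formazan dissolved in isopropanol, absorbance read at 570 nm. IC50 derived from the concentration series.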

[9] = Mutagenicity in Salmonella typhimurium TA100 at 5 to 230 uM measured after 90 mins in absence of rat liver S9 fraction by Ames test; format: toxicity; conditions: salmonella enterica subsp. enterica serovar typhimurium, s9, 1.5 h, dose 5-230 µM

fold change (FC) [2]: > 9
remaining at 24 h, 250 µM [4]: > 95%
IC50 (Histone deacetylase 8): 490 nM
Kapp (Histone deacetylase 8; human, 1 h): 0.4 µM
inhibition [5]: inactive
inhibition (INH) [7]: Active
Structure (SMILES): CCN(CC)Cc1ccc(Cn2c(=O)c(OCc3ccc(C(=O)NO)cc3)c(-c3cccnc3)c3ccccc32)cc1
Activity (HCT-116 [1]): Active
Activity [3]: Non-Toxic
Activity [6]: Non-Toxic
Activity (U-937): Active
Activity (HCT-116 [8]): 10%
Activity [9]: Non-Toxic
